Experimental data: article PMC10548513 (Chemical Science, 2023)
Positions of bridges follow the written chain, without caps; N, C: chain ends. Non-standard residues stand in square brackets, D forms with d. Residues, ends and D or L forms follow the SMILES beside them. No end group written: not given here. R8 = C=CCCCCCC[C@@](C)(N)C(=O)O; S5 = C=CCCC[C@](C)(N)C(=O)O

Tests used:
[1] = system: HeLa cells; experiment: Peptide cytotoxicity, WST-8; assay type: cell-based; conditions: 24 h; for Cytotoxicity at 10 µM: peptide 10 µM; for Cytotoxicity at 30 µM: peptide 30 µM
[2] = Relative hydrophobicity by UPLC retention time; assay type: physicochemical; conditions: comparison among stapled peptides st4-1–6 and st7-1–6 (Table S1)
[3] = system: HeLa cells; experiment: Luciferase reporter assay, transfection of pDNA with peptide/pDNA complexes; assay type: cell-based; conditions: N/P ratio 16, 24 h
How it was run: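 Peptide/pDNA complexes were made with luciferase-encoding (rLuc) pDNA at an N/P charge ratio (peptide cationic residues to pDNA phosphate) of 8 or 16. They were added to HeLa cells for 24 h. Transfection was read as luminescence, given as RLU normalized to blank; n = 3, mean ± standard deviation.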

[4] = system: Huh-7-Luc cells; experiment: RNAi assay by luciferase assay, peptide/siRNA complexes; assay type: cell-based, human; conditions: peptide/Luc-siRNA complex, N/P ratio 16, 48 h, n = 5
How it was run: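 Complexes of peptide with firefly GL3 luciferase siRNA, or scrambled-sequence control siRNA, were prepared at N/P 8 or 16. They were added to Huh-7 cells stably expressing luciferase and incubated for 48 h. Silencing was measured as loss of luminescence; n = 5, mean ± standard deviation.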

Row | Compound | Cytotoxicity at 10 µM [1] | Relative hydrophobicity from UPLC retention times [2] | Transfection efficiency of pDNA relative to st7-5 [3] | Reduction of the luminescence signal (gene silencing) with Luc-siRNA [4] | Cytotoxicity at 30 µM [1]
1 | CC[C@H](C)[C@H](NC(=O)CN)C(=O)N[C@@H](CCCCN)C(=O)N[C@@H](CCCCN)C(=O)N[C@@H](Cc1ccccc1)C(=O)N[C@@H](CC(C)C)C(=O)N[C@@H](CCCCN)C(=O)N[C@]1(C)CCCCCCC=CCCC[C@@](C)(C(=O)N[C@@H](Cc2ccccc2)C(=O)N[C@@H](CCCCN)C(N)=O)NC(=O)[C@H](CCCCN)NC(=O)[C@H](C(C)C)NC(=O)[C@H](Cc2ccccc2)NC(=O)[C@H](CCCCN)NC(=O)[C@H](CCCCN)NC(=O)[C@H](C)NC1=O [st7-5] (H-GIKKFLK[R8]AKKFVK[S5]FK-NH2; staple 8-15) | did not show significant cytotoxicity | most hydrophobic | – | – | –
2 | CC[C@H](C)[C@H](NC(=O)CN)C(=O)N[C@@H](CCCNC(=N)N)C(=O)N[C@@H](CCCNC(=N)N)C(=O)N[C@@H](Cc1ccccc1)C(=O)N[C@@H](CC(C)C)C(=O)N[C@@H](CCCNC(=N)N)C(=O)N[C@]1(C)CCCCCCC=CCCC[C@@](C)(C(=O)N[C@@H](Cc2ccccc2)C(=O)N[C@@H](CCCNC(=N)N)C(N)=O)NC(=O)[C@H](CCCNC(=N)N)NC(=O)[C@H](C(C)C)NC(=O)[C@H](Cc2ccccc2)NC(=O)[C@H](CCCNC(=N)N)NC(=O)[C@H](CCCNC(=N)N)NC(=O)[C@H](C)NC1=O [st7-5_R] (H-GIRRFLR[R8]ARRFVR[S5]FR-NH2; staple 8-15) | did not show significant cytotoxicity | – | about 100 times | ~70% | –
3 | GIGKFLHSAKKFGKAFVGEIMNS-NH2 [Magainin 2, reference compound] | – | – | – | – | did not exhibit cytotoxicity
4 | GIKKFLKSAKKFVKAFK-NH2 [Pep-1] | – | – | – | – | did not exhibit cytotoxicity
